# Assay outcomes as filed in PubChem BioAssay.
# The full list was thinned out, with hits kept by preference.
# T cruzi inh: blocks replication of Trypanosoma cruzi | T. cruzi beta-gal in NIH3T3, luminescence, 90 h | inhibition, % (test concentration not listed) | 300,000 tested, 1.4% active;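 active = mean inhibition across valid replicates above about 55%, limit read from the data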;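 note: signal also drops with host cell toxicity which is not excluded here; 0% = plate median of DMSO wells and 100% = zero luminescence signal; higher percent means less beta-gal luminescence so fewer parasites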
#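 Read-out: Parasite load inhibition, % | Test system: Mouse NIH/3T3 fibroblasts infected with β-gal-expressing T. cruzi Tulahuen C4 | Amount: 5,000 cells/well | Medium: DMEM, 2% fetal bovine serum | Signal: GalScreen β-gal luminescence, detergent lysis, 60 min | Timing: 3 h attach, ≥90 h co-culture | Also added: Tulahuen C4 trypomastigotes, 5000/well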
# Dynein transport: dynein cargo transport inhibition | z-score, hits read low | AID 1381 | 3617.4 mouse cells, GR-EGFP nuclear translocation imaging; test concentration mostly 20 µM; stimulated with dexamethasone, 1 µM; hits give low values | 220,000 tested, 0.47% active;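 active = plate z-score of nuclear minus cytoplasmic receptor signal below a set negative limit, without overly bright fluorescence or cell loss, cut at about -3.5 in these data, passing the limit was not always enough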;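 note: z-score of nuclear minus cytoplasmic ring GR-EGFP intensity difference per well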
#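 Schedule: 48 h induction, then 1 h compound, then 30 min agonist, 37 °C. Buffer or medium: tetracycline-free induction medium containing charcoal-stripped FBS. Reagent: 1.0 µM final dexamethasone stimulus. Evaluation: nuclear versus cytoplasmic GR-EGFP signal, averaged per well. Signal: high-content fluorescence imaging after fixation.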
# XBP1 UPR activ: activators of adaptive arm of unfolded protein response (XBP1) | CHO-XBP1 luciferase reporter, IRE1-XBP1 UPR activation, luminescence; percent of tunicamycin response, DMSO as zero | activation, % at 20 µM | 330,000 tested, 0.33% active | AID 463104;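 active = versus positive control, 20 µM dose yields 30% or more activation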;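 note: 100% = tunicamycin at 10 µg/mL and 0% = DMSO only wells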
#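 Assay system: CHO-XBP1 luciferase reporter cells; Schedule: 6 h treatment, 37 °C; Detection: glow luminescence from Steady-Glo reagent; Benchmarks: high control tunicamycin 10 µg/mL final, low control DMSO vehicle only.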
# Lmaj promast: reduces viability of Leishmania major promastigotes; resazurin fluorescence viability; inhibition, % at 10 µM; 200,000 tested, 9% active; AID 1063; in the data active = inhibition above about 50%;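 note: promastigotes grown with compound for 44 hours at 28 °C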
# CHOP inhibitor: blocks CHOP induction under ER stress. CHO-K1 CHOP-promoter luciferase, tunicamycin-induced, 15-18 h. inhibition, % at 10 µM. 220,000 tested, 3.8% active. AID 2732;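 active = compounds that reduced the stress-induced luciferase reporter signal by more than about 70% of percent inhibition, limit read from the data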;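 note: 0% = tunicamycin plus vehicle and 100% = wells without tunicamycin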
# CHOP UPR activ: activators of apoptotic arm of unfolded protein response (CHOP) | 330,000 tested, 0.34% active | CHO-CHOP luciferase reporter, UPR activation, luminescence; percent of tunicamycin response over DMSO baseline | activation, % at 10 µM;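 active = at 10 µM dose, activation of 40% or more, normalized to positive control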;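 note: 100% = tunicamycin at 10 µg/mL and 0% = DMSO alone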
#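 assay system = CHO CHOP reporter cells | amount = 500 CHO-CHOP cells per well | buffer or medium = F12 with 10% FBS | incubation = 16-18 h cell attachment, then 6 h compound exposure, 37 °C | detection = luminescence read with Steady-Glo | read-out = percent activation relative to tunicamycin control | controls = tunicamycin high control, DMSO low control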
# XBP1 UPR conf: confirmation of adaptive unfolded protein response (XBP1) activators; shares compounds with XBP1 UPR activ; CHO-XBP1 IRE1-XBP1 luciferase reporter, luminescence; activation, % at 20 µM; 1,000 tested, 63% active; AID 485299;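 active = reporter signal at least 30% of the positive control's activation in two or more of four replicate wells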;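 note: plate controls were DMSO negative control for no effect and tunicamycin 10 µg/mL positive control for full effect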
# * marks the source's active call; other numbers are inactive results; / = no result given.
SMILES,T cruzi inh,Dynein transport,XBP1 UPR activ,Lmaj promast,CHOP inhibitor,CHOP UPR activ,XBP1 UPR conf
c1ccc(Oc2c3ccccc3nc3ccccc23)cc1,-13.1,-0.494,62.6*,/,-28.9,6.4,67.3*
COc1ccc(-c2cc(C(=O)Nc3c(C)nn(Cc4ccc(Cl)cc4)c3C)no2)cc1,9.6,-0.35,48.6*,2.6,80.8*,5.5,5.9
COc1ccc(C)cc1NCc1cc(=O)oc2cc(-c3ccccc3)c(O)cc12,-9.9,-0.962,52.8*,20.6,93.1*,0.8,9.7
N#Cc1ccc(-c2ccc(Cl)cc2)nc1SCC(=O)c1cccc(Cl)c1,5.9,-0.274,122.1*,0.5,-1.4,27.1,369.1*
CCCCNc1c(-c2ccc(-c3ccc(C(C)=O)cc3)c(OC)c2)nc2cc(C)ccn12,/,/,39.7*,/,/,8.7,37.5*
COc1ccc(C(=O)Oc2cc3c4c(c2)C(C)=CC(C)(C)N4C(=O)C3=O)cc1OC,-2.0,-0.761,64.7*,21.6,-3.0,3.6,30.8*
COc1ccc(-c2sc3cc4c(cc3c2C#CC2(N)CCCCC2)OCO4)cc1,/,/,33.6*,/,/,11.4,15.1
Cc1c(NC(=O)CSc2ccc(Cl)cc2)cccc1-c1nc2cc(Cl)ccc2o1,-7.0,-0.676,42.5*,-3.7,66.2,8.6,58.8*
COc1c(Cl)cc(Cl)cc1/C=N/NC(=O)c1nnn(-c2nonc2N)c1CN1CCC(C)CC1,33.1,/,68.0*,/,/,7.3,91.2*
CCOC(=O)c1[nH]c(C)c(C(=O)N2CCN(c3ccccc3)CC2)c1C,2.4,-0.0441,-3.1,-2.8,4.4,-0.4,/
CC(C)(C)c1ccc(C(=O)Nc2ccc(O)c3c(=O)cc(-c4cccc(Cl)c4)oc23)cc1,6.7,0.588,55.2*,/,33.6,21.1,52.4*
Cc1ccc(NC(=O)C2CCN(S(=O)(=O)c3ccc4c(c3)NC(=O)C(C)S4)CC2)cc1Cl (stereo unspecified),18.7,/,0.3,/,/,3.8,/
COc1ccccc1OCC(=O)Sc1ccc(C)cc1,5.0,-0.66,33.9*,29.2,75.4*,7.5,19.0
CC(C)CCOc1ccc(-c2c(=O)n(OCc3ccc([N+](=O)[O-])cc3)c3ccccc3[n+]2[O-])cc1,32.1,-0.374,41.4*,-1.1,1.2,15.8,6.3
COCOc1cc(O)c(C(=O)/C=C/c2ccccc2)c(OCOC)c1,-25.0,/,40.3*,/,/,22.4,27.5
COC(=O)c1sc(NC(=S)NNC(=O)c2c(Br)c(C)nn2C)c(C(=O)OC)c1C,-9.3,/,-7.0,/,/,-0.8,/
CCN(c1ccccc1)S(=O)(=O)c1ccc(C(=O)Nc2cc(C)ccn2)cc1,/,/,-2.0,/,/,1.3,/
CCCCCCCCCCn1ccc(=N)cc1,76.6*,0.728,34.7*,/,80.1*,18.4,23.6
CN(CCOc1ccc(Cl)cc1)CC(O)c1ccccc1 (stereo unspecified),52.6,/,-1.0,/,/,-0.7,/
COc1ccc(CNc2nc(-c3ccccc3)nn2C(=O)c2ccc([N+](=O)[O-])cc2)cc1,2.0,1.16,32.8*,-2.4,5.0,5.9,0.6
COC(=O)c1cnc(SCC(=O)c2ccccc2)n1C,-8.4,/,-4.5,/,/,-0.5,/
COc1cc(/C=C2/C(=N)N3C=CSC3=NC2=O)ccc1OCCCOc1cc(C)ccc1C,-0.3,0.368,85.1*,2.4,34.3,-0.7,129.1*
O=C(Nc1ccc(O)c2c(=O)cc(-c3cccc(Cl)c3)oc12)c1cccc(Cl)c1,-0.6,0.694,73.5*,/,-61.9,33.2,69.8*
CC(=O)c1c(C)nn(C(=O)c2cccs2)c1C,-8.3,0.157,0.2,-3.9,6.1,-0.5,/
C/C(Cl)=C/Cc1c(C)[nH]c2c(ccc3ccccc32)c1=O,23.9,/,-2.6,/,/,0.1,/
SMILES,T cruzi inh,Dynein transport,XBP1 UPR activ,Lmaj promast,CHOP inhibitor,CHOP UPR activ,XBP1 UPR conf
Cc1onc(-c2ccccc2)c1C(=O)NCCSCc1ccco1,/,/,1.2,/,/,3.2,/
COc1ccc(-c2nn(C)c(=O)c3ccccc23)cc1NC(=O)Cn1nc(C)c2ccccc2c1=O,73.6*,0.81,56.0*,99.5*,39.9,0.1,82.4*
C=CCN(CC(=O)O)S(=O)(=O)c1ccccc1C(F)(F)F,-1.9,-0.347,-1.7,-6.1,8.6,-1.9,/
O=C(Nc1ccc(CN2CCOCC2)cc1)c1ccc(Br)o1,-31.7,/,0.0,/,/,5.4,/
CCOC(=O)c1c(NC(=O)c2cc3n(n2)C(C(F)(F)F)CC(c2cccs2)N3)sc(C)c1C (stereo unspecified),17.8,-0.806,33.3*,15.2,59.5,32.9,205.8*
COc1ccc(COCC(O)CN(Cc2ccco2)Cc2ccccc2O)cc1 (stereo unspecified),9.0,1.63,-1.4,49.1,40.0,1.2,/
Cc1noc(C)c1S(=O)(=O)N(CC(=O)N1CCn2c1nc1ccccc12)c1ccc(C(C)C)cc1,-0.1,-0.873,-0.5,10.9,38.4,1.7,/
CCCCC1=CC2=C(c3ccco3)C(=O)C(C)(OC(=O)c3ccc(OC)cc3)C(=O)C2=CN1CC(C)C (stereo unspecified),-1.1,-1.31,32.7*,/,78.5*,18.6,-1.7
COc1ccc(NCc2nn(CC(=O)c3ccc(Br)cc3)c3[n+]2CCCCC3)cc1,13.6,0.722,3.3,18.4,5.0,0.8,/
O=C(/C=C/c1cc([N+](=O)[O-])ccc1OC(F)F)Nc1cccc([N+](=O)[O-])c1,44.6,0.865,102.4*,/,25.9,7.8,27.8*
CC(C)C[C@H](NC(=O)c1nc[nH]c1C(=O)N[C@@H](CC(C)C)C(=O)OC(C)(C)C)C(=O)OC(C)(C)C,35.2,-0.761,44.9*,/,28.0,7.2,25.5
CCN(CC)S(=O)(=O)c1ccc2c(c1)C(=NO)c1cc(S(=O)(=O)N(CC)CC)ccc1-2,62.9*,0.122,51.6*,24.2,-21.9,14.0,78.6*
CCCCn1c(N)c(N(CCC(C)C)C(=O)c2ccc(N3CCCC3=O)cc2)c(=O)[nH]c1=O,9.1,/,-0.6,/,/,1.3,/
CCOC(=O)c1nnc(-c2ccc(C)cc2)nc1Oc1ccccc1Cl,11.4,-3.07,37.0*,-3.4,77.9*,9.1,48.6*
CC(=O)Nc1cccc(Oc2ccc3c(c2)C(=O)NC3=O)c1,-10.3,/,0.0,/,/,3.9,/
CC(C)c1ccc(NC2CCCN(C(=O)c3ccsc3)C2)cc1 (stereo unspecified),12.4,/,-0.5,/,/,3.1,/
Cc1cc(C)c2sc(N(CCCN(C)C)C(=O)c3ccc(S(=O)(=O)N4CCCc5ccccc54)cc3)nc2c1,60.0*,/,31.2*,/,/,8.5,54.0*
Cc1nnc(NC(=O)Nc2cccc(Cl)c2)s1,-5.3,0.253,1.7,3.6,48.6,3.1,/
